Screening results as filed in PubChem.
Runt-CBFb FRET = blocks binding of human RUNX1 Runt domain to CBFb; inhibition, % at 20 µM; 220,000 compounds, 0.46% hits; Cerulean-Runt/Venus-CBFb FRET ratio 530/480, 1 h;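 active = inhibition over about 50% at 20 µM in the single-dose screen, limit read from the data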
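test system = Cerulean-Runt domain fusion protein, energy donor | probe or stimulus = Venus-CBFb binding partner, 100 nM | incubation = two 1 h room-temperature incubations shielded from light | detection = fluorescence energy transfer, 422 nm excitation, 530/480 nm emission | measure = loss of energy transfer signal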
LANA-H2B inh = blocks KSHV LANA binding to histone H2A/H2B. Q9QR71. cell-free LANA-H2A/H2B peptide, fluorescence polarization. inhibition, % (no concentration beside the values). 320,000 compounds, 0.6% hits; in the data active = inhibition mostly above about 10%, no sharp cut-off; inactive = mostly below about 6.7%
RanGTP-Imp inh = disruptors of Ran-importin-beta complex formation – biochemical, FRET, CFP-Ran, YFP-importin-beta, homogeneous, primary screen; cell-free CFP-Ran/YFP-importin-beta FRET ratio; inhibition, % (no concentration beside the values); 300,000 compounds, 1.1% hits; AID 2216;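 active = more than half of the replicate wells show a fall in the fluorescence ratio signal beyond about 16%, limit read from the data, passing the limit was not always enough; inconclusive = exactly half of the replicate wells pass the set limit; inactive = fewer than half of replicates pass the limit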
MEX-5 binding = C. elegans MEX-5 TCR-2 RNA binding activity | MEX-5/FITC-TCR2 RNA binding, fluorescence polarization; stronger effect = lower value | activity score (negative = inhibition of binding), % at 10 µM | 300,000 compounds, 0.38% hits | AID 1832;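 active = inhibition past about -25% in most replicates, and total fluorescence under double the plate's negative control median, limit read from the data; inconclusive = replicates evenly split on the limit, or fluorescence at least double controls; inactive = too little inhibition in most replicates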
Runt-SMMHC FRET = inhibitors of human RUNX1 Runt domain binding to CBFb-SMMHC; Q01196+Q13951; Cerulean-Runt/Venus-CBFb-SMMHC FRET ratio 530/480, 1 h; inhibition, % at 20 µM; 220,000 compounds, 0.74% hits; AID 1434;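 active = mean inhibition across duplicate retests at 20 µM reaching about 50%, limit read from the data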;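 note: inhibitors lower the FRET ratio by blocking Runt binding to CBFb-SMMHC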
EBV gp42 inh = inhibitors of Epstein-Barr virus glycoprotein 42. Q1HVG2. Fluorescence polarization binding assay, mP read-out. 220,000 compounds, 0.42% hits. AID 1085. inhibition, % (tested at 21.74 µM); in the data active = inhibition above about 50%
Target sequence (Q1HVG2 whole entry, looked up): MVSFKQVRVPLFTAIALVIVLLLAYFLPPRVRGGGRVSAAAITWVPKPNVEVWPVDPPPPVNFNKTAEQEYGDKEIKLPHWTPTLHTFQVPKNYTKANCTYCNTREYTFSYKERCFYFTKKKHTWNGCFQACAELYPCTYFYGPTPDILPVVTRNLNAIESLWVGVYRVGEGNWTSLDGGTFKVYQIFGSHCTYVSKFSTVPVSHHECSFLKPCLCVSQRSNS
Each line names hits and unclear results; the compound was inactive in the other large screens. Compounds with a hit are over-represented: about 2.4% of the library has one in this group of screens.

COc1ccc2oc(=O)c(C(=O)NCC3CCCO3)cc2c1 (configuration not stated)	none
COc1ccc(-c2c(C#N)c(N)nc3sc(C(=O)c4ccc(C)cc4)c(N)c23)cc1	EBV gp42 inh 75 (no result: LANA-H2B inh)
Oc1ccc(Cl)cc1CNc1cnc2ccccc2c1	RanGTP-Imp inh inconclusive (no result: Runt-CBFb FRET, Runt-SMMHC FRET, EBV gp42 inh)
Cn1ncc2c(Nc3cccc([N+](=O)[O-])c3)ncnc21	none (no result: Runt-CBFb FRET, Runt-SMMHC FRET, EBV gp42 inh)
CCc1ccc(C2C(C#N)=C(N)Oc3cc(N)ccc32)cc1 (configuration not stated)	RanGTP-Imp inh 96 (no result: Runt-CBFb FRET, Runt-SMMHC FRET, EBV gp42 inh)
COCCOC(=O)C1=C(C)N(c2ccccc2)C(=S)NC1c1ccccc1C(F)(F)F (configuration not stated)	LANA-H2B inh 35
COC(=O)c1csc(S(=O)(=O)N2CCOCC2)c1OC	none (no result: Runt-CBFb FRET, Runt-SMMHC FRET, EBV gp42 inh)
Cc1c(C(=O)O)sc2nc3n(c(=O)c12)CCC(C)CC3 (configuration not stated)	LANA-H2B inh 20
O=C1c2cccc3c(O)ccc(c23)C(=O)N1c1ccc(Cl)cc1	LANA-H2B inh 23, MEX-5 binding -41 (no result: Runt-CBFb FRET, Runt-SMMHC FRET, EBV gp42 inh)
COc1ccc(-c2c(C#N)c(N)nc3c2CCC3)cc1	Runt-SMMHC FRET 97
COc1ccccc1N=c1oc2cc(O)ccc2cc1C(N)=O	RanGTP-Imp inh 179
Cc1ccc(NC(=O)CSc2ncc3ccccn23)cc1C	none
COc1ccc(C(=O)NCCCn2ccnc2)cc1	none
COc1ccc(OCC(=O)N2c3ccc(C)cc3C3CN(C)CCC32)cc1 (configuration not stated)	LANA-H2B inh 25
COc1cc(OC)cc(C(=O)NC(C(=O)Nc2ccc3c(c2)OCO3)C(C)C)c1 (configuration not stated)	LANA-H2B inh 11 (no result: Runt-CBFb FRET, RanGTP-Imp inh, MEX-5 binding, Runt-SMMHC FRET, EBV gp42 inh)
N#CC1=C(N)SC(N)=C(C#N)C1Cc1ccccc1	RanGTP-Imp inh 62
COc1ccc(Nc2c3ccccc3nc3ccccc23)cc1	RanGTP-Imp inh 67 (no result: Runt-CBFb FRET, Runt-SMMHC FRET, EBV gp42 inh)
CC1Cc2ccccc2N1C(=O)CN1CCC(n2nnc3cc(C(F)(F)F)ccc32)CC1 (configuration not stated)	EBV gp42 inh 100
C=CCN1C(=O)/C(=C2/Sc3ccccc3N2CCCS(=O)(=O)O)SC1=S	Runt-CBFb FRET 66, RanGTP-Imp inh 45, Runt-SMMHC FRET 65
Cc1ccc2cc3c(NS(=O)(=O)c4cccc5nonc45)nn(CC(C)C)c3nc2c1	none (no result: Runt-CBFb FRET, Runt-SMMHC FRET, EBV gp42 inh)
Cc1ccc(NC(=O)COC(=O)c2ccc(CN3CCCC3=O)cc2)c(Cl)c1	none (no result: Runt-CBFb FRET, RanGTP-Imp inh, MEX-5 binding, Runt-SMMHC FRET, EBV gp42 inh)
N#Cc1c(N)sc(=S)c2c1CCCCC2	MEX-5 binding -26
Cc1ccc(-n2c(=O)c(C#N)cc3c(=O)n4cccc(C)c4nc32)cc1	Runt-CBFb FRET 122, RanGTP-Imp inh 93, Runt-SMMHC FRET 59
Cc1cccc(N=c2oc3cc(O)ccc3cc2C(N)=O)c1	Runt-SMMHC FRET 79
CCOc1ccc(NC(=O)C23CC4CC(C2)CC(c2ccccc2)(C4)C3)cc1	LANA-H2B inh 14
CN1Cc2c(N3CCOCC3)nc(SCc3ccccc3)c(C#N)c2CC1(C)C	RanGTP-Imp inh 27, Runt-SMMHC FRET 62
CC/C(=N/Nc1cccc(C)c1)c1cnnc(SC)n1	MEX-5 binding -33
N#CC1=C(N)Oc2cc(N)ccc2C1c1ccccc1Cl (configuration not stated)	RanGTP-Imp inh 133 (no result: Runt-CBFb FRET, Runt-SMMHC FRET, EBV gp42 inh)
COc1ccc(/C=C\C(=O)c2c(O)ccc3c(C)cc(=O)oc23)cc1OC	LANA-H2B inh 16
Cc1nn(C)c(C)c1CN(C)C(=O)c1cnn2c1NC(c1ccccc1)CC2C(F)(F)F (configuration not stated)	none
CC(=O)Nc1ccc(N2C(=O)c3cccc4c(O)ccc(c34)C2=O)cc1	none (no result: Runt-CBFb FRET, Runt-SMMHC FRET, EBV gp42 inh)
Cc1cc(NC(=O)c2cc(-c3ccco3)on2)nn1Cc1ccc(Cl)cc1	LANA-H2B inh 15
COc1ccc(C2=Nc3nc(-c4ccccc4)cn3C(c3ccc(OC)cc3)C2)cc1 (configuration not stated)	RanGTP-Imp inh 28 (no result: LANA-H2B inh)
Oc1ccccc1CNc1cnc2ccccc2c1	LANA-H2B inh 20
COc1ccccc1CC(NC(C)=O)C(=O)NC1CCN(C(=O)Nc2ccccc2F)CC1 (configuration not stated)	RanGTP-Imp inh inconclusive (no result: Runt-CBFb FRET, Runt-SMMHC FRET, EBV gp42 inh)
O=C(NC1CC1)c1cc(-c2ccco2)nc2ccccc12	EBV gp42 inh 84 (no result: LANA-H2B inh)
Cc1ccc(NC(=O)CSc2ncc(S(=O)(=O)c3ccccc3)c(=O)[nH]2)cc1C	none
COCCCNC(=O)c1c(N)n(/N=C/c2cccnc2)c2nc3ccccc3nc12	none
O=C(COc1ccc(Cl)cc1Cl)NN1C(=O)C2C3C=CC([C@@H]2C1=O)C31CC1 (some centres not stated)	none
Cc1cc(Cl)c(S(=O)(=O)NC(C(=O)O)C(C)C)cc1OCC(=O)NC1CCCCC1 (configuration not stated)	none
